Laboratory results taken from ChEMBL document CHEMBL1687738, “Effect of Candida glabrata FKS1 and FKS2 mutations on echinocandin sensitivity and kinetics of 1,3-beta-D-glucan synthase: implication for the existing susceptibility breakpoint” (Antimicrob Agents Chemother, 2009).
≈ marks a conversion by molar mass, not a printed value. Starred links: 1 amine or outer side, 2 acyl side, 3 side chain; linkers in the order of their positions; H or OH if unused. Positions of bridges follow the written chain, without caps; N, C: chain ends. Non-standard residues stand in square brackets, D forms with d. Residues, ends and D or L forms follow the SMILES beside them. *: point of attachment. hTyr(3S-OH,4S-OH,3'-OSO3H) = N[C@H](C(=O)O)[C@H](O)[C@@H](O)c1ccc(O)c(OS(=O)(=O)O)c1; pTerphenylCO(4''-OnC5H11) = CCCCCOc1ccc(-c2ccc(-c3ccc(C(=O)*)cc3)cc2)cc1; Orn(4R-OH,5R-OH) = O=C([C@H](C[C@@H](O)[C@@H](O)N[*:3])N[*:1])[*:2]; hTyr(3S-OH,4S-OH) = N[C@H](C(=O)O)[C@H](O)[C@@H](O)c1ccc(O)cc1; Pro(3S-OH,4S-Me) = C[C@H]1CN[C@H](C(=O)O)[C@H]1O; X1 = CCCCCOc1ccc(-c2cc(-c3ccc(C(=O)*)cc3)no2)cc1; Gln(3R-OH) = NC(=O)C[C@@H](O)[C@H](N)C(=O)O; Hyp = O=C(O)[C@@H]1C[C@@H](O)CN1

Experiments:
[1] = tested on: Nakaseomyces glabratus; assay: Antifungal activity against Candida glabrata isolate 5416 expressing wild type Fks1p and Fks2p W1375L mutant by CLSI method; format: functional
Procedure, shortened: (§1)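 Broth microdilution MIC per CLSI M27-A3 in RPMI 1640 medium without serum. Caspofungin and micafungin stocks in sterile water; anidulafungin stock in 100% DMSO; stocks kept at −86°C.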

[2] = tested on: Nakaseomyces glabratus; assay: Antifungal activity against Candida glabrata isolate 42031 expressing wild type Fks1p and Fks2p D666E mutant by CLSI method in presence of 50% human serum; format: functional
Procedure, shortened: (§2)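 Broth microdilution MIC per CLSI M27-A3 in RPMI 1640 supplemented with 50% serum. Caspofungin and micafungin stocks in sterile water; anidulafungin stock in 100% DMSO; stocks kept at −86°C.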

[3] = tested on: Nakaseomyces glabratus; assay: Antifungal activity against Candida glabrata isolate 218 expressing wild type Fks1p and Fks2p by CLSI method; format: functional; procedure, shortened: as §1
[4] = tested on: Nakaseomyces glabratus; assay: Antifungal activity against Candida glabrata isolate 31498 expressing wild type Fks1p and Fks2p F659 deletion mutant by CLSI method; format: functional; procedure, shortened: as §1
[5] = tested on: Nakaseomyces glabratus; assay: Antifungal activity against Candida glabrata isolate 41400 expressing wild type Fks1p and Fks2p D666G mutant by CLSI method; format: functional; procedure, shortened: as §1
[6] = tested on: Nakaseomyces glabratus; assay: Antifungal activity against Candida glabrata isolate 3830 expressing wild type Fks1p and Fks2p S663P mutant by CLSI method; format: functional; procedure, shortened: as §1
[7] = molecular target: 1,3-beta-glucan synthase (Candida glabrata, UniProt F5BCZ9, D666G); assay: Inhibition of Candida glabrata isolate 41400 1,3-beta-D-glucan synthase wild type Fks1p/Fks2p D666G mutant; parameters: species or system Nakaseomyces glabratus
Procedure, shortened: (§3)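 Cells grown in YPD broth at 35°C with vigorous shaking to early stationary phase. Membrane protein extracted and glucan synthase partially purified by product entrapment. Filtration polymerization assay measured [3H]glucose incorporation into product, started by adding enzyme. Echinocandin serial dilutions spanned 0.01–10,000 ng/ml, with 1% DMSO controls for anidulafungin. IC50 from variable-slope sigmoidal fit.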

[8] = molecular target: 1,3-beta-glucan synthase (Candida glabrata, UniProt F5BCZ9, P667T); assay: Inhibition of Candida glabrata isolate 51916 1,3-beta-D-glucan synthase wild type Fks1p/Fks2p P667T mutant; parameters: species or system Nakaseomyces glabratus; procedure, shortened: as §3
[9] = tested on: Nakaseomyces glabratus; assay: Antifungal activity against Candida glabrata isolate 3169 expressing Fks1p D632E mutant and wild type Fks2p by CLSI method in presence of 50% human serum; format: functional; procedure, shortened: as §2
[10] = tested on: Nakaseomyces glabratus; assay: Antifungal activity against Candida glabrata isolate 41026 expressing wild type Fks1p and Fks2p F659S mutant by CLSI method; format: functional; procedure, shortened: as §1
[11] = tested on: Nakaseomyces glabratus; assay: Antifungal activity against Candida glabrata isolate 41026 expressing wild type Fks1p and Fks2p F659S mutant by CLSI method in presence of 50% human serum; format: functional; procedure, shortened: as §2
[12] = tested on: Nakaseomyces glabratus; assay: Antifungal activity against Candida glabrata isolate 41400 expressing wild type Fks1p and Fks2p D666G mutant by CLSI method in presence of 50% human serum; format: functional; procedure, shortened: as §2
[13] = tested on: Nakaseomyces glabratus; assay: Antifungal activity against Candida glabrata isolate 31498 expressing wild type Fks1p and Fks2p F659 deletion mutant by CLSI method in presence of 50% human serum; format: functional; procedure, shortened: as §2
[14] = molecular target: 1,3-beta-glucan synthase (Candida glabrata, UniProt F5BCZ9, W1375L); assay: Inhibition of Candida glabrata isolate 5416 1,3-beta-D-glucan synthase wild type Fks1p/Fks2p W1375L mutant; parameters: species or system Nakaseomyces glabratus; procedure, shortened: as §3
[15] = tested on: Nakaseomyces glabratus; assay: Antifungal activity against Candida glabrata isolate 21900 expressing Fks1p D632G mutant and wild type Fks2p by CLSI method in presence of 50% human serum; format: functional; procedure, shortened: as §2

1,3-beta-glucan synthase (Candida glabrata, UniProt F5BCZ9, P667T), sequence (F5BCZ9 entry or part of it P667T): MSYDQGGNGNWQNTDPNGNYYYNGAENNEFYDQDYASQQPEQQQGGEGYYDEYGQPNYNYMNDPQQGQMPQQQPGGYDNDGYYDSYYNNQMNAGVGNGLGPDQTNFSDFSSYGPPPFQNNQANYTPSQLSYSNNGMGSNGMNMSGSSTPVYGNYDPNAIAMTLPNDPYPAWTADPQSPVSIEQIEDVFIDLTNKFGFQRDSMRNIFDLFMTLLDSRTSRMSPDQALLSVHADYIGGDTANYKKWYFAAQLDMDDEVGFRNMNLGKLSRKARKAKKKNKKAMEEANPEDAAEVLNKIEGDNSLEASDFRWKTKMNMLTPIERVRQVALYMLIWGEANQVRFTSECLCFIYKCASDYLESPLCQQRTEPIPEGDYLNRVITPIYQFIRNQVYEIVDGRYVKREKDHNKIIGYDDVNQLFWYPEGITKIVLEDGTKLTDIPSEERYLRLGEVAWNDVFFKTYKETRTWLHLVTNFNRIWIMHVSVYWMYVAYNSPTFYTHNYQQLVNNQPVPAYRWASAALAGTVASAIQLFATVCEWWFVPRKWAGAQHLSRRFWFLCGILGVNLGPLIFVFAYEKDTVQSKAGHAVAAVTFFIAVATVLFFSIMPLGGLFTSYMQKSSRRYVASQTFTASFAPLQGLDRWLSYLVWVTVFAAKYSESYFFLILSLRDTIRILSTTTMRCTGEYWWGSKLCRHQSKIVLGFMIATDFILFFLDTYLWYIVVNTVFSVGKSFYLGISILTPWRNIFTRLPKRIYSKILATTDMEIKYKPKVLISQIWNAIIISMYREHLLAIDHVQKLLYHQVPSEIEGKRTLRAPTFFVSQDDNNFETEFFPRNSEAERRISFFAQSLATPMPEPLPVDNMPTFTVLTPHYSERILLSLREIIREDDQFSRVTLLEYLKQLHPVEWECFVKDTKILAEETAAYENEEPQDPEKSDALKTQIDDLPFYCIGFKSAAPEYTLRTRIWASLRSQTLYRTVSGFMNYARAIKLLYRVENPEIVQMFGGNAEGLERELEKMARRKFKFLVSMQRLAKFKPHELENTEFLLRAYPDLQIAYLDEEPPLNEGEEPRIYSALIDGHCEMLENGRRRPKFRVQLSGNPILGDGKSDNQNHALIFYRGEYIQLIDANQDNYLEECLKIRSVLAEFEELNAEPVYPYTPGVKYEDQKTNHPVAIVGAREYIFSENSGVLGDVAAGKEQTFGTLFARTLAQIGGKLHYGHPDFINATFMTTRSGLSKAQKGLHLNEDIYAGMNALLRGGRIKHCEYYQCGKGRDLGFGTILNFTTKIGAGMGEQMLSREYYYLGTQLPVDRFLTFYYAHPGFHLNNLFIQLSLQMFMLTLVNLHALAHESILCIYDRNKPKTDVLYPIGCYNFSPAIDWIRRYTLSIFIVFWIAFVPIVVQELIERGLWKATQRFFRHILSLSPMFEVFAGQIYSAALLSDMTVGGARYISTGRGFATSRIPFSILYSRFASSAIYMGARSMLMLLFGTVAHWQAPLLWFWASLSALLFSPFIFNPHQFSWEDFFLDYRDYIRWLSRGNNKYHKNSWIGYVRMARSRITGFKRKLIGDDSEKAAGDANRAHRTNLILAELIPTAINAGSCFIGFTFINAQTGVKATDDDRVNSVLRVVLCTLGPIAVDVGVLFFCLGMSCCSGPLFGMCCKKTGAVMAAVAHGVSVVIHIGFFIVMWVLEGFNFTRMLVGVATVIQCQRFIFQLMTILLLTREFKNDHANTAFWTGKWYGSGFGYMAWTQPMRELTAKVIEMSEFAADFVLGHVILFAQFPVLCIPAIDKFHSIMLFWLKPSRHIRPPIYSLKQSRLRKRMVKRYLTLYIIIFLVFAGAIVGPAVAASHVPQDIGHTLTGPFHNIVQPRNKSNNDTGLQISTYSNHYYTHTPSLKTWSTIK
1,3-beta-glucan synthase (Candida glabrata, UniProt F5BCZ9, W1375L), sequence (F5BCZ9 entry or part of it W1375L): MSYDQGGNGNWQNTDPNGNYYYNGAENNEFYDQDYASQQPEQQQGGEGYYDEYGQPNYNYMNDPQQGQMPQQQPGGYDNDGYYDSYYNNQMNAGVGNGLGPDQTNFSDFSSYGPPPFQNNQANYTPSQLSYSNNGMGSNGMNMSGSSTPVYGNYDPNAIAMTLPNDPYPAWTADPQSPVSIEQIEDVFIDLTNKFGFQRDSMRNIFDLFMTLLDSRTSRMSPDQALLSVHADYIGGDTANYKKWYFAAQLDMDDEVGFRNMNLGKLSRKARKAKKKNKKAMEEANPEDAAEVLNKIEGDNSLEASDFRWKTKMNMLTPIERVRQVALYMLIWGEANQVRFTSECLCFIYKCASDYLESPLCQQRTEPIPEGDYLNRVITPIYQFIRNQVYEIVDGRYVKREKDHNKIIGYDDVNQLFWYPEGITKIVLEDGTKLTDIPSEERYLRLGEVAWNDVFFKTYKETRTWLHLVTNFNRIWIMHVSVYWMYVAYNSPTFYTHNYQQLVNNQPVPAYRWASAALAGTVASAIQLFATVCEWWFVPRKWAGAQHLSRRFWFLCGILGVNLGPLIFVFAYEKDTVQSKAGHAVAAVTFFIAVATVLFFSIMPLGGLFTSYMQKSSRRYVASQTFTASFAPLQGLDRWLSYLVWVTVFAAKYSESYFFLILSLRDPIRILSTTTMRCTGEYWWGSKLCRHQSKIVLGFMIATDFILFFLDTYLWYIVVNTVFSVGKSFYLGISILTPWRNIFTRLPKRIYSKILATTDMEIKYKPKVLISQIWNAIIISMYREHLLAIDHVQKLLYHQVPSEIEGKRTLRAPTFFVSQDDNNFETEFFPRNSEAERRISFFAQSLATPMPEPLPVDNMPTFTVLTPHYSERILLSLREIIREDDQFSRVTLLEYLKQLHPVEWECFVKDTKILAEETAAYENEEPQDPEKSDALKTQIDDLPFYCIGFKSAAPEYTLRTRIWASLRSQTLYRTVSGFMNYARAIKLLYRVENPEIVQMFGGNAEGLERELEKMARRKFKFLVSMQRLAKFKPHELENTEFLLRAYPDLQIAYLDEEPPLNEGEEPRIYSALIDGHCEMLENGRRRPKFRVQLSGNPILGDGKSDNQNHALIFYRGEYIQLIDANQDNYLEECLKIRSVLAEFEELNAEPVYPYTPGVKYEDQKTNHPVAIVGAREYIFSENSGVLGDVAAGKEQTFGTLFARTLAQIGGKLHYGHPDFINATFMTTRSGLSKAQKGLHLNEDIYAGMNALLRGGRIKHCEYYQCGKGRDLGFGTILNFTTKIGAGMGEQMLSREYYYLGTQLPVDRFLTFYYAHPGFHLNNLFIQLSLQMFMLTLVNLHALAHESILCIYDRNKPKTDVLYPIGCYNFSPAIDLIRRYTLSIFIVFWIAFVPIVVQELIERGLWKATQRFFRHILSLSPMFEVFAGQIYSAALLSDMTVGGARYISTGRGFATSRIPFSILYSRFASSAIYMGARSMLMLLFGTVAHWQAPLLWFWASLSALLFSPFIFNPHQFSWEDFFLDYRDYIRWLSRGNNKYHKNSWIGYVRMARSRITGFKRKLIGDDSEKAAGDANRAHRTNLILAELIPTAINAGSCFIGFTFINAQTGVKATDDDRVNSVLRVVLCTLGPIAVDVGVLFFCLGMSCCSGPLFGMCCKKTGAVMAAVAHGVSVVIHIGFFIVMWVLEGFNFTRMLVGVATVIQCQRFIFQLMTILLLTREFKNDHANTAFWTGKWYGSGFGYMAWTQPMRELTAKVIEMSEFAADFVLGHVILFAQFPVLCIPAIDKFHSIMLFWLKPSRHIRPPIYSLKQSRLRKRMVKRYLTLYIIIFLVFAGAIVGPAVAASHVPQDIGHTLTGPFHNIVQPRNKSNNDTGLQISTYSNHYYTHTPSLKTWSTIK

SMILES	MIC [1]	MIC [2]	MIC [3]	MIC [4]	MIC [5]	MIC [6]	IC50 [7]	IC50 [8]	MIC [9]	MIC [10]	MIC [11]	MIC [12]	MIC [13]	IC50 [14]	MIC [15]
CCCCCOc1ccc(-c2ccc(-c3ccc(C(=O)N[C@H]4C[C@@H](O)[C@@H](O)NC(=O)[C@@H]5[C@@H](O)[C@@H](C)CN5C(=O)[C@H]([C@@H](C)O)NC(=O)[C@H]([C@H](O)[C@@H](O)c5ccc(O)cc5)NC(=O)[C@@H]5C[C@@H](O)CN5C(=O)[C@H]([C@@H](C)O)NC4=O)cc3)cc2)cc1 [ANIDULAFUNGIN] ({pTerphenylCO(4''-OnC5H11)}-[Orn(4R-OH,5R-OH)]T[Hyp][hTyr(3S-OH,4S-OH)]T[Pro(3S-OH,4S-Me)]; lactam 1-C)	0.25 µg/mL (≈ 0.219 µM)	4 µg/mL	0.06 µg/mL (≈ 0.0526 µM)	2 µg/mL (≈ 1.75 µM)	2 µg/mL (≈ 1.75 µM)	1 µg/mL (≈ 0.877 µM)	154 nM	87.3 nM	8 µg/mL	4 µg/mL (≈ 3.51 µM)	16 µg/mL	8 µg/mL	8 µg/mL	74.7 nM	8 µg/mL
CC[C@H](C)C[C@H](C)CCCCCCCCC(=O)N[C@H]1C[C@@H](O)[C@@H](NCCN)NC(=O)[C@@H]2[C@@H](O)CCN2C(=O)[C@H]([C@H](O)CCN)NC(=O)[C@H]([C@H](O)[C@@H](O)c2ccc(O)cc2)NC(=O)[C@@H]2C[C@@H](O)CN2C(=O)[C@H]([C@@H](C)O)NC1=O [CASPOFUNGIN]	4 µg/mL (≈ 3.66 µM)	8 µg/mL	0.12 µg/mL (≈ 0.11 µM)	2 µg/mL (≈ 1.83 µM)	4 µg/mL (≈ 3.66 µM)	16 µg/mL (≈ 14.6 µM)	463 nM	152 nM	8 µg/mL	16 µg/mL (≈ 14.6 µM)	16 µg/mL	8 µg/mL	8 µg/mL	556 nM	16 µg/mL
CCCCCOc1ccc(-c2cc(-c3ccc(C(=O)N[C@H]4C[C@@H](O)[C@@H](O)NC(=O)[C@@H]5[C@@H](O)[C@@H](C)CN5C(=O)[C@H]([C@H](O)CC(N)=O)NC(=O)[C@H]([C@H](O)[C@@H](O)c5ccc(O)c(OS(=O)(=O)O)c5)NC(=O)[C@@H]5C[C@@H](O)CN5C(=O)[C@H]([C@@H](C)O)NC4=O)cc3)no2)cc1 [MICAFUNGIN] (X1-[Orn(4R-OH,5R-OH)]T[Hyp][hTyr(3S-OH,4S-OH,3'-OSO3H)][Gln(3R-OH)][Pro(3S-OH,4S-Me)]; lactam 1-C)	0.25 µg/mL (≈ 0.197 µM)	4 µg/mL	0.12 µg/mL (≈ 0.0945 µM)	4 µg/mL (≈ 3.15 µM)	0.12 µg/mL (≈ 0.0945 µM)	1 µg/mL (≈ 0.787 µM)	79.2 nM	87.3 nM	8 µg/mL	4 µg/mL (≈ 3.15 µM)	16 µg/mL	4 µg/mL	8 µg/mL	39.9 nM	8 µg/mL
